# High-throughput results deposited in PubChem by several laboratories.
# Avidin fluor = compound fluoresces at 488/530 nm on avidin beads | compound fluorescence 488/530 nm, flow cytometry; hits give high values | fluorescence (KMESF) at 10 µM | 220,000 compounds, 0.38% hits | AID 1775; in the data active = fluorescence above about 47
# ABCG2 block = blocks JC-1 efflux by human ABCG2 transporter. inhibition, % at 6.6 µM. AID 1325. 190,000 compounds, 0.1% hits. IgMXP3 cells, flow cytometry;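 active = inhibition above 80%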
#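 Test system: IgMXP3 cells (ABCG2) mixed with DDAO far-red-labelled CCRF-Adr cells (ABCB1). Reagent: JC-1 transporter substrate. Compound dosing: single test compound dose, 6.6 µM final. Times: 10 min compound exposure, 25 °C. Detection: flow cytometry of retained JC-1 fluorescence. Read-out basis: efflux inhibition in percent versus controls. Controls: nicardipine and DMSO wells.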
# ABCB1 block = human ABCB1 inhibition, ABCG2 as counter-screen. P08183. CCRF-Adr cells, JC-1 efflux, flow cytometry. inhibition, % at 6.6 µM. 190,000 compounds, 0.067% hits; in the data active = inhibition above about 40%;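 note: higher value means more JC-1 retained so stronger ABCB1 efflux block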
# Redox H2O2 prof = compounds producing H2O2 with reducing agent – biochemical, NIH compound library profiling, artefact control for MLSCN library redox annotation, primary screen; DTT-dependent redox cycling H2O2, phenol red/HRP absorbance; 100% = 100 µM peroxide control, 0% = buffer; activation, % at 10 µM; 200,000 compounds, 0.03% hits;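 active = activation of at least 50% relative to the plate's high and low controls in the primary single-dose screen; inactive = activation below 50%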;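 note: compound incubated with DTT at 0.8 mM final as the reducing agent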
# GSH bead fluor = GSH bead compound fluorescence profile. fluorescence (KMESF) at 10 µM. GSH beads flow cytometry, compound fluorescence 488/530 nm; hits give high values. AID 1776. 190,000 compounds, 0.25% hits; in the data active = fluorescence above about 89;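 note: glutathione beads carrying GST-tagged Bcl family fusion proteins plus one bare bead set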
# Numbers stand for hits; - = inactive; . = no result given. Sampled rows, rich in hits. Any-hit rate of the full collection: about 0.72%.
SMILES,Avidin fluor,ABCG2 block,ABCB1 block,Redox H2O2 prof,GSH bead fluor
c1cncc(CNc2nc(N3CCOCC3)nc(N3CCOCC3)n2)c1,67,-,-,-,-
CCOC(=O)N1CCN(Cc2cc(=O)oc3ccc(Cl)cc23)CC1,-,-,-,-,267
CC1(C)CC(NCCN2CCN(C3=CC(=C(C#N)C#N)CC(C)(C)C3)CC2)=CC(=C(C#N)C#N)C1,-,-,-,-,-
CCc1nnc(NC(=O)C2CCCN2C(=O)NC2CCCCC2)s1 (stereo not given),-,-,-,-,262
Nn1c(-c2ccccc2Cl)nnc1-c1ccccc1Cl,-,-,-,-,102
O=C(NN1CCOCC1)NC12CC3CC(CC(C3)C1)C2,-,.,.,.,.
CNC(=O)c1c(C)noc1C,-,-,-,-,-
Cc1nn(Cc2cccc(C(=O)NCC(C)C)c2)c(C)c1Br,-,-,-,-,148
COCCN(C(=O)CSc1nc2ccccc2c(=O)n1CC(C)C)c1c(N)n(Cc2ccccc2)c(=O)[nH]c1=O,-,-,-,-,-
CC(=O)Nc1ccc(S(=O)(=O)N[C@@H](C)C(=O)OCc2cc([N+](=O)[O-])cc3c2OCOC3)cc1,-,.,.,.,.
CC(O)CNCCCOc1ccc(Cl)cc1C(C)(C)C (stereo not given),-,-,-,-,-
CCN1/C(=C/c2ccc3cc(C)ccc3[n+]2CC)Sc2cc(C)c(C)cc21,-,-,-,-,-
Cc1ccc(NC(=O)CCCSc2ccccc2)cc1S(=O)(=O)N1CCOCC1,101,-,-,-,-
O=C(NCc1ccco1)C(NS(=O)(=O)c1cccc2nsnc12)c1ccccc1 (stereo not given),52,-,-,-,-
O=C(c1cccc(C(F)(F)F)c1)C1CCCN(C(=O)CCCN2CCCC2=O)C1 (stereo not given),-,-,-,-,-
O=C1CC(c2ccc(Cl)cc2)SC(N(c2ccccc2)c2ccccc2)=N1 (stereo not given),-,-,-,-,-
CN(Cc1ccccc1)C(=O)c1nc2ccccn2c1CN1CCC(N2CCOCC2)CC1,-,.,.,.,.
CCOC(=O)c1nc(SC)n(C)c1C(=O)OCC,-,.,.,.,.
Cc1cc(NC(=O)c2cc(-c3cccs3)nc3ccccc23)no1,233,-,-,-,-
O=C(NCCN1CCN(S(=O)(=O)c2ccc([N+](=O)[O-])cc2)CC1)C(=O)Nc1ccccc1,152,-,-,-,-
O=C(O)C1C2C=CC(C2)C1C(=O)NCCc1cccc(Cl)c1 (stereo not given),48,-,-,-,-
O=C(O)c1ccc(Sc2nnc(-c3cccc(Br)c3)o2)c([N+](=O)[O-])c1,-,-,-,-,-
CC(C)[C@H](NC(=O)c1ccccc1)C(=O)OCC(=O)NCCC1=CCCCC1,54,-,-,-,-
CC(C)OP(=O)(c1ccc(N(C)C)cc1)C(O)c1ccccc1F (stereo not given),-,-,-,-,103
COc1cc(-c2nnc(Sc3ccc(C(F)(F)F)cc3[N+](=O)[O-])o2)cc(OC)c1OC,72,-,-,-,-
SMILES,Avidin fluor,ABCG2 block,ABCB1 block,Redox H2O2 prof,GSH bead fluor
CC(=O)Nc1nnc(Cc2ccccc2)s1,-,-,-,-,264
CN(C)S(=O)(=O)N1C(=O)c2ccccc2C1=O,-,.,.,.,.
CN1/C(=C\C=C2/SC(=S)N(CC(=O)O)C2=O)C(C)(C)c2ccccc21,-,-,-,-,-
CN(C(=O)C(Cl)Cl)C1CC2C=CC1C2 (stereo not given),-,.,.,.,.
CCN(CC)c1ccc(/C=C2\C(=O)c3ccc(C(=O)O)cc3C2=O)cc1,-,135,88,-,306
O=C(NCCN1CCN(Cc2ccccc2)CC1)C1c2ccccc2C(=O)N2CCc3ccccc3C12 (stereo not given),112,-,-,-,-
CN(C)/C=C1\C=C2C(=O)c3ccccc3N2C1=O,92,.,.,.,.
Cc1ccc(N(C(=O)c2ccc(S(=O)(=O)N3CCOCC3)cc2)C2C=CS(=O)(=O)C2)cc1 (stereo not given),-,-,-,-,-
O=C(CSc1n[nH]c(=O)[nH]c1=O)N/N=C/c1ccccc1,-,-,-,-,215
COc1ccc(CCN(C)Cc2ccc(OC)c(OCc3ccccc3)c2)cc1OC,50,-,-,-,-
CC1=NN(C(=O)c2ccc(Cn3cc([N+](=O)[O-])cn3)cc2)C(O)(C(F)(F)F)C1 (stereo not given),-,-,-,-,-
Nc1ccc2oc(-c3ccccc3Cl)nc2c1,-,-,-,-,-
CCOC(=O)N1CCN(CC(=O)Nc2c(C(=O)OC)[nH]c3ccccc23)CC1,106,-,-,-,-
COc1ccc(C(=O)N/N=C(\C)CC(=O)Nc2cccc(C(F)(F)F)c2)cc1,69,.,.,.,.
CC1COC(Cn2c3ccccc3c3ccccc32)O1 (stereo not given),-,.,.,.,.
O=C(/C=C/c1cc([N+](=O)[O-])ccc1OC(F)F)NCc1ccc(F)cc1,-,-,-,-,265
CC(C)(C)NC(=O)c1cccc(NC(=O)c2ccco2)c1,-,-,-,-,99
COC(=O)C1=C(C)NC(=O)C1(NC(=O)CN1CCCC1=O)C(F)(F)F (stereo not given),55,-,-,-,-
Cc1cc(C)c(C#N)c(SCC(=O)c2cc(C)n(CCc3ccccc3)c2C)n1,-,-,-,-,-
NNC(=O)c1ccc(NS(=O)(=O)c2ccc(Br)cc2)cc1,-,.,.,.,.
COc1ccccc1C(=O)N/C(=C/c1cccc([N+](=O)[O-])c1)C(=O)Nc1cccc(C(=O)O)c1,-,-,-,-,-
Cc1c(N2CCCC2)cc2c(c1NC(=O)c1ccccc1Cl)C(C)(C)CC2(C)C,-,.,.,.,.
COc1ccccc1NS(=O)(=O)c1ccc(OC)c(OC)c1,113,-,-,-,-
Cc1cccc(OCCC(=O)OCC(=O)N2CCc3ccccc32)c1,54,-,-,-,-
Cc1ccc(NC(=O)CSc2ccccn2)cc1S(=O)(=O)N1CCOCC1,-,-,-,-,-
SMILES,Avidin fluor,ABCG2 block,ABCB1 block,Redox H2O2 prof,GSH bead fluor
COc1cccc(Cn2c(C3CC3)nc3ccc(NC(=O)c4ccco4)cc3c2=O)c1,603,-,-,-,-
Cc1ccc(-c2nn(CC(=O)NCc3cc(-c4nn(C)c(=O)c5ccccc45)ccc3C)c(=O)c3ccccc23)cc1,487,-,-,-,-
COc1ccc(NS(=O)(=O)c2ccc(C(=O)N3CCN(Cc4ccccc4)CC3)cc2)cc1,-,-,-,-,-
CCN1CCN(Cc2cc(=O)oc3ccc(Cl)cc23)CC1,-,-,-,-,-
O=C(c1ccc(Cl)cc1)n1c(NCc2ccccc2)n[nH]c1=S,-,-,-,-,-
Cc1ccc(C)c(-c2nc3cc(N)ccc3o2)c1,61,-,-,-,-
O=C(COC(=O)c1cccc(NS(=O)(=O)/C=C/c2ccccc2)c1)Nc1ccccc1OC(F)F,-,-,-,-,-
COc1cc(/C=C2\SC(=Nc3ccccc3)N(CCc3c[nH]c4ccccc34)C2=O)ccc1OC(C)C(=O)O (stereo not given),-,-,-,-,-
Cc1cc(N2CCOCC2)nc(NCc2ccccc2)n1,-,-,-,-,259
O=C(C1CCN(C2CCN(CC3CC=CCC3)CC2)CC1)N1CCOCC1 (stereo not given),-,-,-,-,-
